NadD block – inhibitors of Staphylococcus aureus NadD. purified NadD enzyme, colorimetric absorbance read-out. inhibition, % at 20 µM. hit rate 0.78% among 360,000; in the data active = inhibition above about 26%
Pemphigus Ab inh – inhibitors of pemphigus antibody binding to human desmoglein-3 | P32926 | DSG3-coupled beads, scFv-anti-DSG3-GFP binding, flow cytometry; hits give low values | binding (percent of control), % at 10 µM | hit rate 0.48% among 310,000 | AID 588358;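 active = binding more than 3 SD below its plate's average and above zero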;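 note: hits lower antibody fragment binding to DSG3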
core dimer inh – HCV core protein dimerization inhibition; TR-FRET GST/Flag-core106 dimerization, 1536-well; AID 1899; hit rate 0.33% among 300,000; inhibition, % at 5 µM;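 active = inhibition above the mean of all tested compounds plus 3 SD, set per screening campaign, cut at about 45% in these data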
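test system = GST/Flag-tagged HCV core106 proteins | probe or stimulus = Eu donor and XL665 acceptor anti-tag antibodies | times = compound-protein-antibody incubation 4 h at 22.5 °C | signal = TR-FRET, excitation 340 nm, emission 617 and 671 nm | measure = percent inhibition of core106 dimerization signal | controls = wells lacking GST-core106 and wells with excess unlabelled core106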
Rce1 inhib – blocks yeast Ras-converting enzyme | calls only | Q03530 | yeast membranes, quenched prenylated peptide cleavage fluorescence | hit rate 0.27% among 290,000;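 active = fall in fluorescence gain of 50% or more versus controls, with final raw signal at or below 3038400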;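 note: plate controls were neutral control wells for no effect and wells lacking membranes for full effect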
Target sequence (Q03530 whole entry, looked up): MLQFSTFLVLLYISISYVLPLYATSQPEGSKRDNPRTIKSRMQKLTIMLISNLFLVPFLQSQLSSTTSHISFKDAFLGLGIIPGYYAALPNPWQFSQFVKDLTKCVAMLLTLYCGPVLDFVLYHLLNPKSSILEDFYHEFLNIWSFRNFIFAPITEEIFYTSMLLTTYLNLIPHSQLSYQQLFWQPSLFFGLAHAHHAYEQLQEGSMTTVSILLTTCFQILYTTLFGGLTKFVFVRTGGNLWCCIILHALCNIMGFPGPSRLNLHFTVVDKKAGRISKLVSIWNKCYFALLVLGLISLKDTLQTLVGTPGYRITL
TbMetRS inhib – blocks T. brucei methionyl-tRNA synthetase activity. purified T. brucei MetRS, ATP depletion, Kinase-Glo luminescence. inhibition, % at 11.9 µM. hit rate 0.4% among 360,000. AID 624268;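 active = inhibition above a per-plate cutoff of the control wells' mean inhibition plus 3 SD, cut at about 5.5% in these data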;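 note: 0% = DMSO wells median and 100% = median of wells with control inhibitor compound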
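Dosing: 11.9 µM single point; system: parasite MetRS enzyme; technique: luminescence of leftover ATP; times: 15 min enzyme-compound preincubation, 2 h reaction, 10 min detection, 25 °C; replicates: each compound tested once; read-out basis: percent inhibition relative to median high and low control wells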
Tb MetRS conf – confirmation of Trypanosoma brucei MetRS inhibitors; shares compounds with TbMetRS inhib; T. brucei MetRS enzyme, luminescence (ATP depletion); inhibition, % at 11.9 µM; hit rate 93% among 1,400; in the data active = inhibition above about 7%
Jurkat tox – counter-screen for T. brucei MetRS inhibitors: Jurkat cell cytotoxicity; shares compounds with TbMetRS inhib; Jurkat cells viability, ATP luminescence; inhibition, % at 8.3 µM; hit rate 12% among 1,400; in the data active = inhibition above about 15%;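 note: 0% = vehicle and 100% = reference inhibitor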
Tb MetRS inh FP – inhibits T. brucei methionyl tRNA synthetase in orthogonal FP test; inhibition, % at 11.9 µM; shares compounds with TbMetRS inhib; purified T. brucei MetRS, fluorescence polarization; AID 651607; hit rate 44% among 1,400; in the data active = inhibition above about 17%;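 note: 0% = vehicle wells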
* = called active by the depositor; i = inactive; / = no result given. Hits are enriched below; roughly 1.9% of the tested compounds scored in any of these assays.

SMILES	NadD block	Pemphigus Ab inh	core dimer inh	Rce1 inhib	TbMetRS inhib	Tb MetRS conf	Jurkat tox	Tb MetRS inh FP
Cc1nc2sc3c(c2c(=O)[nH]1)CCC3	-2.1	107.4	-3.0	i	-0.3	/	/	/
Cc1ccnc2nc(C(=O)NC3=NCCS3)nn12	3.9	/	0.2	i	-1.4	/	/	/
Cc1cc(SCC(=O)N/N=C/c2ccc(O)c(O)c2O)c(C)cc1Br	13.1	98.3	4.1	i	76.4*	103.5*	56.1*	84.3*
COc1ccc(CNC(=O)CSc2nnc3c(n2)[nH]c2ccc(C)cc23)cc1	6.2	/	10.8	i	33.5*	82.2*	0.3	55.1*
O=C(Nc1ccccc1Oc1ccccc1)C1=COCCO1	-10.1	109.6	2.2	i	0.0	/	/	/
Cc1cc(C)cc(NC(=O)CCc2nc3ccccc3[nH]2)c1	-4.6	96.1	-8.8	i	4.8	/	/	/
COc1ccc(Nc2nc(N)c([N+](=O)[O-])c(NCCO)n2)cc1	-0.6	100.2	1.0	i	-0.1	/	/	/
CN(c1cccc(NC(=O)c2ccccc2N(C)S(=O)(=O)c2ccccc2)c1)S(C)(=O)=O	-4.4	105.0	0.6	i	0.5	/	/	/
O=C(NCc1ccco1)c1cc(S(=O)(=O)N2CCOCC2)ccc1Cl	3.2	104.3	-9.5	i	-1.0	/	/	/
OC1(c2cccc(C(F)(F)F)c2)CCN(c2ncnc3c2[nH]c2ccc(F)cc23)CC1	11.6	104.0	/	/	12.2*	23.6*	33.7*	13.3
CCCC(C1=C(O)CC(C)(C)CC1=O)C1C(=O)CC(C)(C)CC1=O (configuration not stated)	3.3	105.3	-9.2	i	-0.3	/	/	/
COc1cccc(-n2c(SCC(=O)N3CCOCC3)nnc2-c2c[nH]c3ccccc23)c1	-0.8	100.6	-7.2	i	17.5*	29.8*	8.7	6.3
Cc1nnc(NC(=O)CSc2nnc3c(n2)[nH]c2ccc(Br)cc23)s1	23.0	115.2	7.8	i	11.7*	63.3*	11.4	54.2*
Nc1ccc(N2CCOCC2)c2nonc12	11.5	96.5	-9.8	i	26.5*	4.5	-5.5	0.7
CCn1cc([N+](=O)[O-])c(C(=O)N2N=C(c3ccc4ccccc4c3)CC2c2ccccc2O)n1 (configuration not stated)	28.5	98.4	25.5	i	-1.1	/	/	/
CCC(C)[C@H](NS(=O)(=O)c1ccc(C)cc1)C(=O)N1CCC(C(=O)N2CCC(C(=O)OC)CC2)CC1 (some centres not stated)	2.0	94.7	0.1	i	1.5	/	/	/
Cc1ccc(-c2cnc(C(O)c3ccc(Cl)c(Cl)c3)[nH]2)cc1 (configuration not stated)	-1.0	/	/	/	9.4*	36.6*	-9.5	14.3
Cc1ccccc1N=C1SC(CC(=O)Nc2ccc3ccccc3c2)C(=O)N1Cc1ccccn1 (configuration not stated)	17.8	96.3	14.4	i	-0.6	/	/	/
Fc1ccccc1NC(=S)NCCc1cccc(Cl)c1	-1.9	108.4	/	i	6.0*	17.1*	5.8	8.9
COc1ccc(/C=N/Nc2nc3ccccc3[nH]2)cc1OC	-4.1	97.8	-40.9	i	8.5*	11.7*	2.2	31.0*
CC(C)OCCCN1CC(=O)N2C(c3cccc([N+](=O)[O-])c3)c3[nH]c4ccccc4c3C[C@H]2C1=O (some centres not stated)	-0.5	94.8	4.3	i	93.2*	94.7*	5.4	85.0*
Cc1csc(NC(=O)c2cc(-c3ccncc3)nc3ccccc23)n1	1.7	85.8	17.1	i	-0.1	/	/	/
O=C(Nc1ccc2oc(=O)ccc2c1)c1ccc(-c2cccc([N+](=O)[O-])c2)o1	20.1	103.3	16.6	i	-0.1	/	/	/
O=C(Nc1ccc2[nH]c(=S)sc2c1)Nc1ccccc1F	21.4	103.8	0.2	i	3.0	/	/	/
COc1ccc2c(c1)c(/C=N/Nc1nc3ccccc3[nH]1)c(C)n2C	20.1	112.0	-26.5	i	7.1*	18.9*	16.1*	18.1*
SMILES	NadD block	Pemphigus Ab inh	core dimer inh	Rce1 inhib	TbMetRS inhib	Tb MetRS conf	Jurkat tox	Tb MetRS inh FP
O=C(C[C@H]1C[C@H](C(=O)N2CCOCC2)[C@@]2(CCC3CCCC3)c3[nH]c4cc(-c5ccco5)ccc4c3CCN2C1=O)NCCN1CCOCC1	6.3	94.6	/	/	-1.1	/	/	/
O=c1[nH]c(CSc2ncc(C(F)(F)F)cc2Cl)nc2ccccc12	-8.6	102.6	6.6	i	53.2*	76.8*	11.0	54.1*
CN(C)CCNc1nc(S(=O)(=O)c2ccccc2)c(Cl)s1	-4.5	103.8	-2.2	i	-0.4	/	/	/
COc1ccc(-n2c(SCC(=O)Nc3ccc(Cl)cc3)nc(O)c(Cc3ccccc3)c2=O)cc1	2.9	107.3	12.6	i	47.5*	69.9*	-9.9	34.6*
c1ccc(CN2CCC(CNc3ncnc4ccccc34)C2)cc1 (configuration not stated)	0.7	/	/	/	6.2*	27.6*	26.9*	16.4
O=C(Cc1cccs1)NCc1cc(Cl)cc(Cl)c1	-3.9	97.8	4.5	i	56.2*	73.5*	-2.2	43.9*
O=C(COC(=O)c1cccc(N2C(=O)C3CC=CCC3C2=O)c1)c1ccccc1 (configuration not stated)	-12.3	98.9	1.9	i	-0.1	/	/	/
CN(C)S(=O)(=O)c1cccc(NC(=O)Cc2ccc(Cl)cc2)c1	-7.3	/	-0.4	i	14.9*	27.3*	3.1	20.8*
O=C(CN1CCC(n2nnc3cc(F)ccc32)CC1)N1CCCc2ccccc21	-0.3	80.8	-4.8	i	-0.8	/	/	/
O=C(COC(=O)c1ccccc1)NCc1ccco1	0.5	91.2	42.7	i	-1.0	/	/	/
O=C(O)c1ccccc1-c1ccccc1C(=O)Nc1ccc(OC(F)(F)F)cc1	-5.2	101.4	/	i	-1.2	/	/	/
Cc1ccc2nc(SCC(=O)NCc3ccc(F)cc3)[nH]c2c1	0.4	104.1	-16.0	i	18.1*	22.0*	-0.8	5.7
CCc1cc(=O)oc2cc(C)cc(OC(C)C(=O)NC(Cc3c[nH]c4ccc(O)cc34)C(=O)O)c12 (configuration not stated)	3.0	/	-0.1	i	5.8*	13.4*	-5.8	5.3
CC(=O)c1ccc(N2CCN(C(=O)CCCn3c(=O)[nH]c4ccsc4c3=O)CC2)cc1	-3.6	/	0.6	i	7.3*	17.1*	0.0	6.5
S=C(NCc1cccs1)Nc1cc(Cl)cc(Cl)c1	-8.6	/	-17.1	i	23.5*	30.8*	3.9	19.8*
O=C(NCCc1ccco1)C(=O)NCC1OCCCN1S(=O)(=O)c1ccc(Cl)cc1 (configuration not stated)	-0.2	/	2.0	i	-0.2	/	/	/
OC(COc1ccccc1Br)CN1CCNCC1 (configuration not stated)	-5.2	113.8	/	i	-1.3	/	/	/
